Assay results from article PMC3472128 (Structure (London, England : 1993), 2012).
Entries after “also recorded” stand apart in the source; their conditions may differ. Each block holds one substance with its values, some of them ahead of it.

Columns and labels:
HA-YAP = assay: Immunoprecipitation of Smad7 with HA-YAP in HEK293T cells; type: cell-based, human; details: full-length Smad7 wild type or variants with HA-YAP
How it was run: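 HEK293T cells were transfected with epitope-tagged constructs (HA-YAP with full-length Smad7 wild type or variants) and treated where indicated with TGF-β1 at 100 pM. Lysates were immunoprecipitated with anti-Flag antibody, then immunoblotted with antibodies against the tags.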

Smurf2 WW2-WW3 [1] = molecular target: T1, Smurf2 WW2-WW3 (Homo sapiens, UniProt Q9HAU4); assay: IM-MS, complexes of Smurf2 WW2-WW3 with Smad7 peptide; type: binding; details: protein concentrations used in ITC (30–50 μM)
Smurf1 WW1-WW2 [2] = molecular target: T2, Smurf1 WW1-WW2 (Homo sapiens, UniProt Q9HCE7); assay: ITC, Smad7 peptide vs Smurf1 WW1-WW2 pair; type: binding
T2 sequence (Q9HCE7 233-314 isoform Q9HCE7-2): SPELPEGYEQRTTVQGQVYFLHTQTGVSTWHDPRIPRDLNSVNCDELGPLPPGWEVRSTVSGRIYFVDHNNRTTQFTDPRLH
How it was run: (§1)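 Nano ITC was run at 5, 15 and 25 °C, in Tris and in ammonium acetate at pH 7. Kd and stoichiometry come from fits. Each run was done at least three times with two protein expression batches.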

Smurf2 = assay: NMR, Smad7 peptide binding to Smurf2; design: species or system human; details: triple resonance NMR; 285 K/298 K
Smurf1 WW1 [3] = assay: ITC, Smad7 peptide vs Smurf1 WW1; type: binding, human
[4] = system: Smurf1 WW1-WW2 Gln247 and Gln249 to Glu; assay: ITC, Smad7 peptide vs Smurf1 WW1-WW2 Gln247 and Gln249 to Glu; type: binding, human
Smurf1 WW1-WW2 Arg243Glu = assay: ITC, Smad7 peptide vs Smurf1 WW1-WW2 Arg243Glu; type: binding, human
Smurf1 WW1-WW2 Gln249Glu = assay: ITC, Smad7 peptide vs Smurf1 WW1-WW2 Gln249Glu; type: binding, human
[5] = system: Nedd4L WW2-WW3 mutant constructs (bind only one PY site); assay: ITC, Smad7 peptide vs Nedd4L WW2-WW3 mutant constructs; type: binding, human; details: two WW2-WW3 mutant constructs that bind only one PY site
Smurf1 WW1-WW2 [6] = molecular target: T2, Smurf1 WW1-WW2; assay: IM-MS, complexes of Smurf1 WW1-WW2 with Smad7 peptide; type: binding; details: protein concentrations used in ITC (30–50 μM)
Smurf1 WW1-WW2 Arg243Ala = assay: ITC, Smad7 peptide vs Smurf1 WW1-WW2 Arg243Ala; type: binding, human
Smurf1 WW2 [7] = molecular target: T3, Smurf1 WW2 (Homo sapiens, UniProt Q9HCE7); assay: IM-MS, Smurf1 WW2 dimer population; type: binding
How it was run: (§2)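 Traveling-wave ion mobility–mass spectrometry was run on the recombinant Smurf WW protein mixed with the Smad7 peptide. Monomer, dimer and trimer species carrying zero to three ligands were assigned by specific ionisation mass and characteristic drift time.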

Smurf1 WW1-WW2 pair = assay: NMR, Smad7 peptide binding to Smurf1; design: species or system human; details: triple resonance NMR; 285 K/298 K
[8] = system: three possible Nedd4L WW-WW pairs; assay: ITC, Smad7 peptide vs Nedd4L WW-WW pairs; type: binding, human
YAP WW2 = assay: ITC, Smad7 peptide vs YAP WW2; type: binding, human; details: 15°C, weaker than YAP WW1
[9] = molecular target: Nedd4L WW2 domain Arg380Glu (Homo sapiens, UniProt Q96PU5, R400E); assay: ITC, Smad7 peptide vs Nedd4L WW2 Arg380Glu; type: binding
YAP WW1 domain = YAP WW1 domain (Homo sapiens, UniProt P46937); assay: ITC, Smad7 peptide vs YAP WW1; type: binding
[10] = molecular target: four independent Nedd4L WW domains; assay: ITC, Smad7 peptide vs independent Nedd4L WW domains; type: binding, human; details: each of the four independent WW domains, values shown in Figure 1B only
Smurf2 WW2 = assay: ITC, Smad7 peptide vs Smurf2 WW2; type: binding, human
Nedd4L WW2-WW3 pair = assay: ITC, Smad7 peptide vs Nedd4L WW2-WW3 pair; type: binding, human
[11] = molecular target: Nedd4L WW2 domain Lys378/Arg380 to Glu (Homo sapiens, UniProt Q96PU5, K398E/R400E); assay: ITC, Smad7 peptide vs Nedd4L WW2 double mutant; type: binding
[12] = molecular target: Nedd4L WW2 domain Lys378Glu (Homo sapiens, UniProt Q96PU5, K398E); assay: ITC, Smad7 peptide vs Nedd4L WW2 Lys378Glu; type: binding
YAP WW1-WW2 pair = YAP WW1-WW2 pair (Homo sapiens, UniProt P46937); assay: ITC, YAP WW1-WW2 pair; type: binding
Smurf2 WW2-WW3 [13] = molecular target: T1, Smurf2 WW2-WW3; assay: ITC, Smad7 peptide vs Smurf2 WW2-WW3 pair; type: binding
How it was run: as §1

[14] = molecular target: Smurf1 WW2 domain Arg295Glu (Homo sapiens, UniProt Q9HCE7, R321E); assay: ITC, Smad7 peptide vs Smurf1 WW2 Arg295Glu; type: binding
Nedd4L WW domains = assay: ITC, preferred Nedd4L WW domain for Smad7 peptide; type: binding, human
Smurf1 WW1 [15] = assay: IM-MS, Smurf1 WW1 dimer population; type: binding, human
How it was run: as §2

Smurf2 WW3 domain R312E = Smurf2 WW3 domain R312E (Homo sapiens, UniProt Q9HAU4, R312E); assay: ITC, Smad7 peptide vs Smurf2 WW3 R312E; type: binding
Smurf1 WW2 [16] = molecular target: T3, Smurf1 WW2; assay: ITC, Smad7 peptide vs Smurf1 WW2; type: binding

Chain of YAP WW1-WW2 pair (P46937 163-266 limits assumed): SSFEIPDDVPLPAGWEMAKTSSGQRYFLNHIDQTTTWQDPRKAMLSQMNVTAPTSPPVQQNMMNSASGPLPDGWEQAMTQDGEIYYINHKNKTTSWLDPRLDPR
T1 sequence (Q9HAU4 250-333 limits assumed): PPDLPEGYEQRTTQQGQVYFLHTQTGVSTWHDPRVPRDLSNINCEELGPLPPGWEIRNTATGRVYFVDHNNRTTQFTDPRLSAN
Chain of YAP WW1 domain (P46937 163-206): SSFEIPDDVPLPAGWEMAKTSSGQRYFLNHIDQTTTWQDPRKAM
Chain of Smurf1 WW2 domain Arg295Glu (Q9HCE7 303-340 R321E limits assumed): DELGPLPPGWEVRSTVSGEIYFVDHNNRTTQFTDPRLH
Chain of Nedd4L WW2 domain Lys378Glu (Q96PU5 384-423 K398E): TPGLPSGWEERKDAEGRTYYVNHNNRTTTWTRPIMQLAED
Chain of Smurf2 WW3 domain R312E (Q9HAU4 297-333 R312E limits assumed): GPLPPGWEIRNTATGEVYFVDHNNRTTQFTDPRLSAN
Chain of Nedd4L WW2 domain Arg380Glu (Q96PU5 384-423 R400E): as the sequence (Q96PU5 384-423 K398E) above, with E15K, R17E counted along it
Chain of Nedd4L WW2 domain Lys378/Arg380 to Glu (Q96PU5 384-423 K398E/R400E): as the sequence (Q96PU5 384-423 K398E) above, with R17E counted along it

Substance: Smad7: full-length protein Smad7 (wild type), flag epitope-tagged, expressed in HEK293T
- binding to HA-YAP in immunoprecipitation (HA-YAP): binding is observed

- stoichiometry (Smurf1 WW1-WW2 [2]; ITC, 15 °C, Tris buffer): 0.7
- stoichiometry (Smurf1 WW1-WW2 [2]; ITC, all temperatures): < 1
- Kd (Smurf1 WW1-WW2 [2]; affinity (KD), ITC, 15 °C, Tris buffer (Figure 1C), at least three times, two protein expression batches): 1.7 ± 0.3 µM
- affinity increase due to the WW domain pair (Smurf1 WW1-WW2 [2]; pair versus Smurf1 WW2 at a given temperature): about 2 fold
- WW domain used for interaction (Smurf2): the WW3 for Smurf2
- dimer population in the presence of peptide (Smurf1 WW2 [7]): reduced
- WW domain used for interaction (Smurf1 WW1-WW2 pair): using the WW2 domain
- dissociation constants ([8]; three possible WW-WW pairs, values shown in Figure 1B only): in the μM range
- Kd [9]: 15.4 ± 3.5 µM
- Kd (YAP WW1 domain): 6.9 ± 0.28 µM
- preferred WW domain (YAP WW1 domain; ITC, 15°C): YAP WW1 domain preferentially binds
- dissociation constants [10]: in the μM range
- Kd [11]: 27.3 ± 2.2 µM
- Kd [12]: 23.5 ± 1.5 µM
- Kd (YAP WW1-WW2 pair): 9.8 ± 0.9 µM
- stoichiometry N (YAP WW1-WW2 pair; ITC, 15°C): 1
- stoichiometry (Smurf2 WW2-WW3 [13]; ITC, all temperatures): < 1
- Kd (Smurf2 WW2-WW3 [13]; affinity (KD), ITC, 15 °C): 1.7 ± 0.3 µM
- affinity increase due to the WW domain pair (Smurf2 WW2-WW3 [13]; pair versus Smurf2 WW3 at a given temperature): about 2 fold
- Kd [14]: 48.6 ± 6.4 µM
- decrease of binding affinity ([14]; R295E versus wild type): approximately 8 fold
- Kd (Smurf2 WW3 domain R312E): 34.2 ± 1.6 µM
- Kd (Smurf1 WW2 [16]): 4.1 ± 0.6 µM
- stoichiometry (Smurf1 WW2 [16]; ITC, independent WW2, 15 °C, Tris buffer): 1
Substance: Ac-ELESPPPPYSRYPMD-NH2 [Smad7 peptide]
- species detected (Smurf2 WW2-WW3 [1]): dimers with one or with two bound ligands and trimers
- affinity (Smurf1 WW1 [3]): very low affinity
- reduction of affinity [4]: 3 fold
- reduction of affinity (Smurf1 WW1-WW2 Arg243Glu): 10 fold
- reduction of affinity (Smurf1 WW1-WW2 Gln249Glu): 3 fold
- peptide affinity [5]: close to those of the single domains
- species detected (Smurf1 WW1-WW2 [6]): monomeric complexes, protein dimers bound to only one ligand, dimers bound to two ligands and higher order species; also recorded: dimers with one or with two bound ligands and trimers
- reduction of affinity (Smurf1 WW1-WW2 Arg243Ala): 3 fold
- effect of domain pairs on affinity ([8]; in vitro, versus single domains): does not increase the affinity in vitro
- dissociation constant relative to WW1 (YAP WW2): 9 fold
- affinity (Smurf2 WW2): very low affinity
- stoichiometry (peptide per protein) (Nedd4L WW2-WW3 pair): two equivalents of peptide per protein
- affinity, WW1-WW2 pair versus independent WW1 (YAP WW1-WW2 pair; ITC): binds slightly worse than the isolated WW1
- preferred WW domain (Nedd4L WW domains): preferentially uses WW2
- dimer population in the presence of peptide (Smurf1 WW1 [15]): unaffected
